ChEMBL document CHEMBL4393681, “The identification of naturally occurring labdane diterpenoid calcaratarin D as a potential anti-inflammatory agent” (Eur J Med Chem, 2019)
Values belong to the molecule of their own block, whether it stands above or below them. Active and inactive are the calls of the source. No cut-off for these calls is given here.

Key:
[1] = test system: RAW264.7; assay: Inhibition of LPS-stimulated SAPK/JNK phosphorylation in mouse RAW264.7 cells at 5 to 20 uM pretreated for 1 hr followed by LPS stimulation and measured after 4 hrs by Western blot analysis; assay type: cell-based
Method in brief: (§1)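 RAW264.7 cells received compound (5–20 µM) or vehicle with LPS 25 ng/mL for 4 h. Phospho-ERK1/2, SAPK/JNK, p38 and Akt were immunoblotted against a GAPDH loading control. Akt phosphorylation was quantified by band intensity, mean ± SEM, n = 4, versus 0.02% DMSO cells.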

[2] = target: MAP kinase p38 (Mus musculus) (UniProt P47811+O08911+Q9WUI1+Q9Z1B7); assay: Inhibition of LPS-stimulated p38 MAPK phosphorylation in mouse RAW264.7 cells at 5 to 20 uM pretreated for 1 hr followed by LPS stimulation and measured after 4 hrs by Western blot analysis; assay type: cell-based; method in brief: as §1
[3] = species on record: Mus musculus; assay: Inhibition of LPS-stimulated NFkappaB activation in mouse RAW blue cells assessed as reduction in SEAP protein expression at 0.1 to 20 uM pretreated for 1 hr followed by LPS stimulation and measured after 24 hrs by reporter gene assay; assay type: cell-based
Method in brief: (§2)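 RAW-Blue NF-κB–SEAP reporter cells were pretreated for 1 h with compound (0.1–20 µM), dexamethasone 1 µM or DMSO vehicle, then given LPS 25 ng/mL for 24 h. SEAP activity in the supernatant was read with LPS-treated 0.02% DMSO cells set as 100%. Mean ± SEM, n = 4.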

[4] = target: RAC-alpha serine/threonine-protein kinase (Mus musculus) (UniProt P31750); assay: Inhibition of LPS-stimulated AKT phosphorylation in mouse RAW264.7 cells at 5 to 20 uM pretreated for 1 hr followed by LPS stimulation and measured after 4 hrs by Western blot analysis; assay type: cell-based; method in brief: as §1
Sequence of RAC-alpha serine/threonine-protein kinase (Mus musculus) (P31750 whole entry): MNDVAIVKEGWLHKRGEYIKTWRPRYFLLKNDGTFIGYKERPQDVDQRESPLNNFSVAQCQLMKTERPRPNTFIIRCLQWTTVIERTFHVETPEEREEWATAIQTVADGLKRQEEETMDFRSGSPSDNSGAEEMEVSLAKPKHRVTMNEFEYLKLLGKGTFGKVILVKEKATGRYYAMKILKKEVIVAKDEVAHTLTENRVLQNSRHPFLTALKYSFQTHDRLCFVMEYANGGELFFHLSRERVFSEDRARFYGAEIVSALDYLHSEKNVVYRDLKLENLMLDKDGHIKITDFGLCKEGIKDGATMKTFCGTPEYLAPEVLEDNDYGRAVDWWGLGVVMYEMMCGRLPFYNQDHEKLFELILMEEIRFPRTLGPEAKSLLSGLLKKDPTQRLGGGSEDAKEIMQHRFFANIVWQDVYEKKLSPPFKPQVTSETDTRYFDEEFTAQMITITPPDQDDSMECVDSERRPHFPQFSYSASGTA

[5] = target: Mitogen-activated protein kinase 1 and 3 (ERK2 and ERK1) (Mus musculus) (UniProt P63085+Q63844); assay: Inhibition of LPS-stimulated ERK1/2 phosphorylation in mouse RAW264.7 cells at 5 to 20 uM pretreated for 1 hr followed by LPS stimulation and measured after 4 hrs by Western blot analysis; assay type: cell-based; method in brief: as §1
Sequence of Mitogen-activated protein kinase 1 and 3 (ERK2 and ERK1) (Mus musculus) (P63085 whole entry, looked up): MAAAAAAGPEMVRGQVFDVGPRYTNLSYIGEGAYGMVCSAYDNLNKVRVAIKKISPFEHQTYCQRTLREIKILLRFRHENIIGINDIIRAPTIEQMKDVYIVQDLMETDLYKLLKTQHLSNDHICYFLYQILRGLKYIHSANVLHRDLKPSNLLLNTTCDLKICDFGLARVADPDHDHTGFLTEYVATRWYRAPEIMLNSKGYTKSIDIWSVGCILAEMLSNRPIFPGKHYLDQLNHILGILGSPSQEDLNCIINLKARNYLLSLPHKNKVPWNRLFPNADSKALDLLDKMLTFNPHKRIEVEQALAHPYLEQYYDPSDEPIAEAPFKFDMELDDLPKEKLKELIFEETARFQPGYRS
Sequence of Mitogen-activated protein kinase 1 and 3 (ERK2 and ERK1) (Mus musculus) (Q63844 whole entry, looked up): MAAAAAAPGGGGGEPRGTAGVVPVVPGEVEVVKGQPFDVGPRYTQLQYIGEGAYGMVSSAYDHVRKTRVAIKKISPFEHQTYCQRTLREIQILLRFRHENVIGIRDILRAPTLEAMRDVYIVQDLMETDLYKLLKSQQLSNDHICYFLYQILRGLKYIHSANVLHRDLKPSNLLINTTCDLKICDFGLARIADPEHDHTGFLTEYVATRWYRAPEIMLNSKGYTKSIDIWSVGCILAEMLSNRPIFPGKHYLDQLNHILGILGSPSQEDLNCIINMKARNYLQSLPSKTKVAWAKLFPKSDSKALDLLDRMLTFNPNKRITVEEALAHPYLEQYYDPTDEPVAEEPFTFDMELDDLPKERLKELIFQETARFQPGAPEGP

[6] = test system: RAW264.7; assay: Anti-inflammatory activity in mouse RAW264.7 cells assessed as inhibition of LPS-induced IL-1beta mRNA expression pretreated for 1 hr followed by LPS stimulation and measured after 4 hrs by RT-PCR analysis; assay type: functional, cell-based
Method in brief: (§3)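 RAW264.7 cells were exposed to compound (1, 5, 20 µM), dexamethasone 1 µM or 0.02% DMSO vehicle, then stimulated with LPS 25 ng/mL for 4 h. Total RNA was isolated and analysed by real-time PCR. mRNA was normalized to β-actin and expressed relative to unstimulated control cells. Mean ± SEM, n = 4.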

[7] = Cytotoxicity against mouse RAW264.7 cells assessed as cell viability at 0.1 uM incubated for 18 hrs by celltiter-glo luminescent assay relative to control; assay type: cell-based; settings: read-out: Activity
Method in brief: (§4)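 Non-stimulated RAW264.7 cells were exposed to 0.1, 1, 5 and 20 µM compound from 100 mM DMSO stocks. Percent viability is the mean of three separate experiments with triplicate samples.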

[8] = test system: RAW264.7; assay: Anti-inflammatory activity in mouse RAW264.7 cells assessed as inhibition of LPS-induced MCP-1 mRNA expression pretreated for 1 hr followed by LPS stimulation and measured after 4 hrs by RT-PCR analysis; assay type: functional, cell-based; method in brief: as §3
[9] = target: Transcription factor p65 (Mus musculus) (UniProt Q04207); assay: Effect on p65 subunit NFkappaB phosphorylation in mouse RAW264.7 cells at 5 to 20 uM pretreated for 1 hr followed by LPS stimulation and measured after 4 hrs by Western blot analysis; assay type: cell-based
Sequence of Transcription factor p65 (Mus musculus) (Q04207 whole entry): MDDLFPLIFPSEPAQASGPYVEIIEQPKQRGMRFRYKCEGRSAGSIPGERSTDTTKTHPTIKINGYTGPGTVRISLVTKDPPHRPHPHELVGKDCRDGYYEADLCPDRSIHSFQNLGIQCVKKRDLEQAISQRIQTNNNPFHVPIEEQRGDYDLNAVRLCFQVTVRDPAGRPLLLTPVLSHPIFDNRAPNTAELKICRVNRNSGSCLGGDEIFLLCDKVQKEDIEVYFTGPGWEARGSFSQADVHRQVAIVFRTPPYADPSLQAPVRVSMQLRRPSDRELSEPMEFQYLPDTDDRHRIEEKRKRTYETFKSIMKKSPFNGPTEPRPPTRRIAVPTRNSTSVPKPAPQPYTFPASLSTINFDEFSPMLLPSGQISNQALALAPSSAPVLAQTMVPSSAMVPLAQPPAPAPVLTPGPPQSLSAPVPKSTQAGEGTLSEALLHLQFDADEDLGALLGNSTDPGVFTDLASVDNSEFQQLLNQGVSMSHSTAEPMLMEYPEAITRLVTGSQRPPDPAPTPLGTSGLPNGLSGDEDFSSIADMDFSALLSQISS
Method in brief: (§5)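 Whole-cell lysates from RAW264.7 cells given compound (5–20 µM) or vehicle and LPS 25 ng/mL for 4 h. Phosphorylated and total p65 were immunoblotted and bands quantified densitometrically. Mean ± SEM, n = 4, compared with 0.02% DMSO cells.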

[10] = test system: RAW264.7; assay: Anti-inflammatory activity in mouse RAW264.7 cells assessed as inhibition of LPS-induced TNFalpha production at 20 uM pretreated for 1 hr followed by LPS stimulation and measured after 18 hrs by ELISA relative to control; assay type: functional; parameters: scale not given: the % may be the effect or the level left
Method in brief: (§6)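 DMSO stocks (100 mM) were tested at 0.1, 1, 5 and 20 µM on LPS-stimulated RAW264.7 cells, with dexamethasone 1 µM as positive control. Secreted TNF-α or IL-6 was normalized to the percentage of viable LPS-stimulated cells at each concentration. Mean of three separate experiments, each in triplicate.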

[11] = species on record: Mus musculus; assay: Inhibition of LPS-stimulated NFkappaB activation in mouse RAW blue cells assessed as reduction in SEAP protein expression pretreated for 1 hr followed by LPS stimulation and measured after 24 hrs by reporter gene assay; assay type: cell-based; method in brief: as §2
[12] = Cytotoxicity against mouse RAW264.7 cells assessed as cell viability at 20 uM incubated for 18 hrs by celltiter-glo luminescent assay relative to control; assay type: cell-based; settings: read-out: Activity; method in brief: as §4
[13] = test system: RAW264.7; assay: Anti-inflammatory activity in mouse RAW264.7 cells assessed as inhibition of LPS-induced IL-6 production at 5 uM pretreated for 1 hr followed by LPS stimulation and measured after 18 hrs by ELISA relative to control; assay type: functional; parameters: scale not given: the % may be the effect or the level left; method in brief: as §6
[14] = test system: RAW264.7; assay: Anti-inflammatory activity in mouse RAW264.7 cells assessed as inhibition of LPS-induced TNFalpha production at 0.1 uM pretreated for 1 hr followed by LPS stimulation and measured after 18 hrs by ELISA relative to control; assay type: functional; parameters: scale not given: the % may be the effect or the level left; method in brief: as §6
[15] = target: RAC-alpha serine/threonine-protein kinase (Mus musculus) (UniProt P31750); assay: Inhibition of LPS-stimulated AKT phosphorylation in mouse RAW264.7 cells pretreated for 1 hr followed by LPS stimulation and measured after 4 hrs by Western blot analysis; assay type: cell-based; method in brief: as §1
[16] = test system: RAW264.7; assay: Anti-inflammatory activity in mouse RAW264.7 cells assessed as inhibition of LPS-induced IL-6 production at 20 uM pretreated for 1 hr followed by LPS stimulation and measured after 18 hrs by ELISA relative to control; assay type: functional; parameters: scale not given: the % may be the effect or the level left; method in brief: as §6
[17] = test system: RAW264.7; assay: Anti-inflammatory activity in mouse RAW264.7 cells assessed as inhibition of LPS-induced IL-6 production at 1 uM pretreated for 1 hr followed by LPS stimulation and measured after 18 hrs by ELISA relative to control; assay type: functional; parameters: scale not given: the % may be the effect or the level left; method in brief: as §6
[18] = target: Transcription factor p65 (Mus musculus) (UniProt Q04207); assay: Inhibition of LPS-stimulated NFkappaB activation in mouse RAW264.7 cells assessed as blockade of p65 NFkappaB nuclear translocation at 20 uM pretreated for 1 hr followed by LPS stimulation and measured after 4 hrs by Western blot analysis; assay type: cell-based
Method in brief: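 After compound at 20 µM or vehicle with LPS 25 ng/mL for 4 h, cytoplasmic and nuclear fractions were blotted for p65. TBP (nuclear) and GAPDH (cytoplasmic) served as loading controls. Nuclear p65 was quantified by band intensity, mean ± SEM, n = 4.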

[19] = test system: RAW264.7; assay: Anti-inflammatory activity against mouse RAW264.7 cells assessed as inhibition of LPS-stimulated NO production pretreated for 1 hr followed by LPS stimulation and measured after 24 hrs by Griess reagent based assay; assay type: functional, cell-based
[20] = test system: RAW264.7; assay: Anti-inflammatory activity in mouse RAW264.7 cells assessed as inhibition of LPS-induced iNOS mRNA expression pretreated for 1 hr followed by LPS stimulation and measured after 4 hrs by RT-PCR analysis; assay type: functional, cell-based; method in brief: as §3
[21] = Cytotoxicity against mouse RAW264.7 cells assessed as cell viability at 5 uM incubated for 18 hrs by celltiter-glo luminescent assay relative to control; assay type: cell-based; settings: read-out: Activity; method in brief: as §4
[22] = test system: RAW264.7; assay: Anti-inflammatory activity in mouse RAW264.7 cells assessed as inhibition of LPS-induced IL-6 mRNA expression pretreated for 1 hr followed by LPS stimulation and measured after 4 hrs by RT-PCR analysis; assay type: functional, cell-based; method in brief: as §3
[23] = test system: RAW264.7; assay: Anti-inflammatory activity in mouse RAW264.7 cells assessed as inhibition of LPS-induced IL-6 production at 0.1 uM pretreated for 1 hr followed by LPS stimulation and measured after 18 hrs by ELISA relative to control; assay type: functional; parameters: scale not given: the % may be the effect or the level left; method in brief: as §6
[24] = target: Transcription factor p65 (Mus musculus) (UniProt Q04207); assay: Effect on total p65 NFkappaB subunit protein level in mouse RAW264.7 cells at 5 to 20 uM pretreated for 1 hr followed by LPS stimulation and measured after 4 hrs by Western blot analysis; assay type: cell-based; method in brief: as §5
[25] = test system: RAW264.7; assay: Anti-inflammatory activity in mouse RAW264.7 cells assessed as inhibition of LPS-induced TNFalpha production at 5 uM pretreated for 1 hr followed by LPS stimulation and measured after 18 hrs by ELISA relative to control; assay type: functional; parameters: scale not given: the % may be the effect or the level left; method in brief: as §6
[26] = test system: RAW264.7; assay: Anti-inflammatory activity in mouse RAW264.7 cells assessed as inhibition of LPS-induced TNFalpha production at 1 uM pretreated for 1 hr followed by LPS stimulation and measured after 18 hrs by ELISA relative to control; assay type: functional; parameters: scale not given: the % may be the effect or the level left; method in brief: as §6
[27] = Cytotoxicity against mouse RAW264.7 cells assessed as cell viability at 1 uM incubated for 18 hrs by celltiter-glo luminescent assay relative to control; assay type: cell-based; settings: read-out: Activity; method in brief: as §4
[28] = test system: RAW264.7; assay: Anti-inflammatory activity in mouse RAW264.7 cells assessed as inhibition of LPS-induced TNF-alpha mRNA expression pretreated for 1 hr followed by LPS stimulation and measured after 4 hrs by RT-PCR analysis; assay type: functional, cell-based; method in brief: as §3

inhibition [2]: Active | inhibition [4]: Active | inhibition [5]: Active
SMILES: C=C1CC[C@@H]2[C@](C)(CO)[C@H](O)CC[C@@]2(C)[C@@H]1C/C=C1/C(=O)OC[C@H]1O
inhibition [1]: Active | inhibition [3]: inactive

Activity [9]: inactive | inhibition [2]: inactive | inhibition [15]: Dose-dependent effect | inhibition [18]: Active | IC50 [19]: 3.91 µM | inhibition [5]: inactive | Activity [24]: inactive
SMILES: C=C1CC[C@H]2C(C)(C)CCC[C@]2(C)[C@H]1C/C=C1/C(=O)OC[C@H]1O
inhibition [6]: Dose-dependent effect | viability at 18 h, 0.1 µM [7]: 103% | inhibition [8]: Dose-dependent effect | Activity [10]: 1.7% | inhibition [1]: inactive | inhibition [11]: Dose-dependent effect | viability at 18 h, 20 µM [12]: 53.7% | Activity [13]: 40% | Activity [14]: 99.3% | Activity [16]: 10.8% | Activity [17]: 68.1% | inhibition [19]: Dose-dependent effect | inhibition [20]: Dose-dependent effect | viability at 18 h, 5 µM [21]: 82.7% | inhibition [22]: Dose-dependent effect | Activity [23]: 99.2% | Activity [25]: 19.2% | Activity [26]: 63.4% | viability at 18 h, 1 µM [27]: 95.6% | inhibition [28]: Dose-dependent effect
